Calls of active or inactive are those of the source.
Tests used:
[1] = test system: Tyrosine-protein kinase ABL1 (Homo sapiens), P00519 [E255K]; assay: Inhibition of human phosphorylated ABL1 E255K mutant (S229 to K512 residues) expressed in mammalian expression system at 1 uM by Kinomescan method
Procedure, shortened: (§1)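 KINOMEscan competition binding screen at 1 μM compound. Results reported as % of control = (test − positive control)/(DMSO negative control − positive control) × 100, where lower values mean stronger hits.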

[2] = species on record: Homo sapiens; assay: Inhibition of EGFP-fused NFkappaB (unknown origin) stably expressed in mouse RAW 264.7 cells assessed as reduction in LPS-induced transcriptional activation at 10 uM measured after 3 hrs by flow cytometric analysis; assay type: cell-based
Procedure, shortened: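 RAW264.7 cells stably carrying an NF-κB response element–EGFP reporter (lentiviral, puromycin-selected). Cells treated with 500 ng/mL LPS for 1 h, then vehicle or compound (10 μM) for 3 h. EGFP signal measured by flow cytometry.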

[3] = target: MAP/microtubule affinity-regulating kinase 3 (Homo sapiens) (UniProt P27448); assay: Inhibition of wild-type human full length MARK3 (M1 to L729 residues) expressed in bacterial expression system at 1 uM by Kinomescan method; procedure, shortened: as §1
[4] = target: MAP kinase-interacting serine/threonine-protein kinase 2 (Homo sapiens) (UniProt Q9HBH9); assay: Inhibition of wild-type human partial length MKNK2 (G63 to S388 residues) expressed in mammalian expression system at 1 uM by Kinomescan method
Procedure, shortened: (§2)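 Binding-competition screen on the KINOMEscan platform, run by the provider, with the test compound at 1 μM. Readout is percent of control: (test signal − positive control signal)/(negative control signal − positive control signal) × 100. The DMSO negative control is set as 100% Ctrl and a control compound as 0% Ctrl. Lower values mean stronger hits.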

[5] = target: RAC-alpha serine/threonine-protein kinase (Homo sapiens) (UniProt P31749); assay: Inhibition of wild-type human partial length AKT1 expressed in bacterial expression system at 1 uM by Kinomescan method; procedure, shortened: as §1
[6] = target: Serine/threonine-protein kinase STK11 (Homo sapiens) (UniProt Q15831); assay: Inhibition of wild-type human full length LKB1 (M1 to Q433 residues) expressed in bacterial expression system at 1 uM by Kinomescan method; procedure, shortened: as §1
[7] = test system: Mast/stem cell growth factor receptor Kit (Homo sapiens), P10721 [D816V]; assay: Inhibition of human partial length KIT D816V mutant (I571 to D952 residues) expressed in bacterial expression system at 1 uM by Kinomescan method
Procedure, shortened: (§3)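 KINOMEscan competition binding panel (98 kinases) run by the provider, compound screened once at 1 μM. Read-out is percent of control: [(test signal − positive control signal)/(negative control signal − positive control signal)] × 100. DMSO negative control sets 100% Ctrl and a control compound sets 0% Ctrl; lower values mean stronger hits.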

[8] = target: Mast/stem cell growth factor receptor Kit (Homo sapiens) (UniProt P10721); assay: Inhibition of wild-type human partial length KIT (I571 to D952 residues) expressed in bacterial expression system at 1 uM by Kinomescan method; procedure, shortened: as §3
[9] = target: Mitogen-activated protein kinase 3 (Homo sapiens) (UniProt P27361); assay: Inhibition of wild-type human full length ERK1 (M1 to P379 residues) expressed in bacterial expression system at 1 uM by Kinomescan method; procedure, shortened: as §1
[10] = target: MAP kinase-interacting serine/threonine-protein kinase 1 (Homo sapiens) (UniProt Q9BUB5); assay: Inhibition of wild-type human full length MKNK1 (M1 to L424 residues) expressed in mammalian expression system at 1 uM by Kinomescan method; procedure, shortened: as §1
[11] = target: Cyclin-dependent kinase 3 (Homo sapiens) (UniProt Q00526); assay: Inhibition of wild-type human full length CDK3 (M1 to H305 residues) expressed in bacterial expression system at 1 uM by Kinomescan method; procedure, shortened: as §1
[12] = target: Mitogen-activated protein kinase 9 (Homo sapiens) (UniProt P45984); assay: Inhibition of wild-type human full length JNK2 (M1 to Q382 residues) expressed in mammalian expression system at 1 uM by Kinomescan method; procedure, shortened: as §1
[13] = target: Mitogen-activated protein kinase 11 (Homo sapiens) (UniProt Q15759); assay: Inhibition of wild-type human full length p38-beta (M1 to Q364 residues) expressed in bacterial expression system at 1 uM by Kinomescan method; procedure, shortened: as §1
[14] = target: Proto-oncogene tyrosine-protein kinase Src (Homo sapiens) (UniProt P12931); assay: Inhibition of wild-type human partial length SRC (L240 to L536 residues) expressed in bacterial expression system at 1 uM by Kinomescan method
Procedure, shortened: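 Single-concentration screen at 1 μM on the KINOMEscan panel (98 kinases), run by the platform provider. Results are given as percent of control: % Ctrl = [(test signal − positive control signal)/(negative control signal − positive control signal)] × 100. DMSO serves as negative control (100% Ctrl) and a control compound as positive control (0% Ctrl). Lower values mean stronger binding hits.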

[15] = target: RAC-beta serine/threonine-protein kinase (Homo sapiens) (UniProt P31751); assay: Inhibition of wild-type human partial length AKT2 expressed in bacterial expression system at 1 uM by Kinomescan method; procedure, shortened: as §1
[16] = test system: Epidermal growth factor receptor (Homo sapiens), P00533 [L858R]; assay: Inhibition of human partial length EGFR L858R mutant (R669 to V1011 residues) expressed in bacterial expression system at 1 uM by Kinomescan method; procedure, shortened: as §3
[17] = target: Cyclin-dependent kinase 9 (Homo sapiens) (UniProt P50750); assay: Inhibition of wild-type human full length CDK9 (M1 to F372 residues) expressed in bacterial expression system at 1 uM by Kinomescan method; procedure, shortened: as §1
[18] = target: Dual specificity mitogen-activated protein kinase kinase 2 (Homo sapiens) (UniProt P36507); assay: Inhibition of wild-type human full length MEK2 (M1 to V400 residues) expressed in mammalian expression system at 1 uM by Kinomescan method; procedure, shortened: as §1
[19] = target: Epidermal growth factor receptor (Homo sapiens) (UniProt P00533); assay: Inhibition of wild-type human partial length EGFR (R669 to V1011 residues) expressed in bacterial expression system at 1 uM by Kinomescan method; procedure, shortened: as §3
[20] = test system: Mus musculus; assay: Antiinflammatory activity in LPS-induced C57BL/6 mouse model of acute lung injury assessed as suppression of neutrophil lung infiltration by measuring reduction in MPO activity at 5 to 10 mg/kg, iv pretreated for 15 mins followed by LPS stimulation and measured after 6 hrs; assay type: functional, organism-based
Procedure, shortened: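 Male C57BL/6 mice (18−22 g; n=8 per group). Compound in 0.1% CMC-Na given by tail vein injection 15 min before intraperitoneal LPS (20 mg/kg); controls received saline. Mice were sacrificed 6 h after LPS, and serum and lung tissue were collected.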

[21] = target: Protein kinase C epsilon type (Homo sapiens) (UniProt Q02156); assay: Inhibition of wild-type human partial length PRKCE (A378 to P737 residues) expressed in mammalian expression system at 1 uM by Kinomescan method; procedure, shortened: as §2
[22] = target: Atypical kinase COQ8A, mitochondrial (Homo sapiens) (UniProt Q8NI60); assay: Inhibition of wild-type human […] length ADCK3 (M280 to Q647 residues) expressed in bacterial expression system at 1 uM by Kinomescan method; procedure, shortened: as §1

Chain of Mast/stem cell growth factor receptor Kit (Homo sapiens), P10721 [D816V] (P10721 whole entry D816V, the tested form may be a part): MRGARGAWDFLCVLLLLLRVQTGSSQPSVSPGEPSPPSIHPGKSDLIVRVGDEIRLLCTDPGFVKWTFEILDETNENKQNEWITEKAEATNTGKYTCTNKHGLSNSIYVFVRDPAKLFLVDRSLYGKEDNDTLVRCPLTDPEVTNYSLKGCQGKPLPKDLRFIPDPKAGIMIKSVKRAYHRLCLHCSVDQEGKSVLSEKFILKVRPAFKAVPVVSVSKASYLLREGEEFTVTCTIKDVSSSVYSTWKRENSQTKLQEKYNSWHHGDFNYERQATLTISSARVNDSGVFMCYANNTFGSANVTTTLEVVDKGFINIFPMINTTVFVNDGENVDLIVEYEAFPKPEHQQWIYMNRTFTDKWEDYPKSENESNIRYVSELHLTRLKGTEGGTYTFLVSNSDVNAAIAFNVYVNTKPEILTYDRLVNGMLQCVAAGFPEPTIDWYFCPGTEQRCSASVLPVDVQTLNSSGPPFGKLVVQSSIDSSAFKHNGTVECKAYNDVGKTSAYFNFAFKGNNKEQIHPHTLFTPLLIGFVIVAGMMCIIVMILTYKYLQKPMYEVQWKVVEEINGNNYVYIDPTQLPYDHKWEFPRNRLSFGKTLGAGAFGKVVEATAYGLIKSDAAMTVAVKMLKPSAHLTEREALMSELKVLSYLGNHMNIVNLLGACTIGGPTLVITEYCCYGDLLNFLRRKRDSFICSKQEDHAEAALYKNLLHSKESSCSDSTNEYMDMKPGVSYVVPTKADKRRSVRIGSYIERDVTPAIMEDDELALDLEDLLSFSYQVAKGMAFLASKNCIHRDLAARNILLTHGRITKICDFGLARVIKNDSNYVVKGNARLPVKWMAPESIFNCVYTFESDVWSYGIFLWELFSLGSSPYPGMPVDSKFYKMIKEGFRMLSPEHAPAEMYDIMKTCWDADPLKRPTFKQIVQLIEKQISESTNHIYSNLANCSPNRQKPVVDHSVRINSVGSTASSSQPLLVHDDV
Chain of Mitogen-activated protein kinase 9 (Homo sapiens) (P45984 whole entry, looked up, the tested form may be a part): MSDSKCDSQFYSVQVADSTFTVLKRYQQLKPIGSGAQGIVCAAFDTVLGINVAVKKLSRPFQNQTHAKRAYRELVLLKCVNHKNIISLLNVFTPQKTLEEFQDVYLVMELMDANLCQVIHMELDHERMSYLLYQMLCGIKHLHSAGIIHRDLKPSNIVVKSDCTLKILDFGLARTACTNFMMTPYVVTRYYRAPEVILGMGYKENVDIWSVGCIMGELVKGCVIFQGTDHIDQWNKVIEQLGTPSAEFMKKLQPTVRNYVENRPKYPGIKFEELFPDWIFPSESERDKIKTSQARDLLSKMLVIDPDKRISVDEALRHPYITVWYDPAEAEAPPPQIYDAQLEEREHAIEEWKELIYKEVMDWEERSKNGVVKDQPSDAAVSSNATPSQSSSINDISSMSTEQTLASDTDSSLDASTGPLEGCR
Chain of Cyclin-dependent kinase 9 (Homo sapiens) (P50750 whole entry, the tested form may be a part): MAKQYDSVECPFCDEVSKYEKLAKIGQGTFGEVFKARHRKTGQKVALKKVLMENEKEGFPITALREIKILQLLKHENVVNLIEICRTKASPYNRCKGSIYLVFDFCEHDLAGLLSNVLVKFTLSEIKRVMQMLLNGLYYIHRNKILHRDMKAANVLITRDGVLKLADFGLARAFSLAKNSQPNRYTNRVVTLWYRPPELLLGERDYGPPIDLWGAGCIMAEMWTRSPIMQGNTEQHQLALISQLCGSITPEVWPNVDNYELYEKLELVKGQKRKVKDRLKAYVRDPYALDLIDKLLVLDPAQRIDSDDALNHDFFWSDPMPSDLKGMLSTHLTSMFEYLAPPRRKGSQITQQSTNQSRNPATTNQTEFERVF
Chain of Dual specificity mitogen-activated protein kinase kinase 2 (Homo sapiens) (P36507 whole entry, the tested form may be a part): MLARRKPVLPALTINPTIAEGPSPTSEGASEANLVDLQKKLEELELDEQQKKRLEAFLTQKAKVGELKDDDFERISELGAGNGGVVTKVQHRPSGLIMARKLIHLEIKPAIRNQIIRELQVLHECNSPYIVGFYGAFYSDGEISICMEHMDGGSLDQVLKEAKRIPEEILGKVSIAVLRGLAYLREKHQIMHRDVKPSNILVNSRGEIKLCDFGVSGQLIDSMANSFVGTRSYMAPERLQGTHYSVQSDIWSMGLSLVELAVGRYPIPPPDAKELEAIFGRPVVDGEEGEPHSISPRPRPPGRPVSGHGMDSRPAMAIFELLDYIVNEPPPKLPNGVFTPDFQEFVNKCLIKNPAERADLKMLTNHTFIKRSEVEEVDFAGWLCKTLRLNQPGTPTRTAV
Chain of Epidermal growth factor receptor (Homo sapiens), P00533 [L858R] (P00533 whole entry L858R, the tested form may be a part): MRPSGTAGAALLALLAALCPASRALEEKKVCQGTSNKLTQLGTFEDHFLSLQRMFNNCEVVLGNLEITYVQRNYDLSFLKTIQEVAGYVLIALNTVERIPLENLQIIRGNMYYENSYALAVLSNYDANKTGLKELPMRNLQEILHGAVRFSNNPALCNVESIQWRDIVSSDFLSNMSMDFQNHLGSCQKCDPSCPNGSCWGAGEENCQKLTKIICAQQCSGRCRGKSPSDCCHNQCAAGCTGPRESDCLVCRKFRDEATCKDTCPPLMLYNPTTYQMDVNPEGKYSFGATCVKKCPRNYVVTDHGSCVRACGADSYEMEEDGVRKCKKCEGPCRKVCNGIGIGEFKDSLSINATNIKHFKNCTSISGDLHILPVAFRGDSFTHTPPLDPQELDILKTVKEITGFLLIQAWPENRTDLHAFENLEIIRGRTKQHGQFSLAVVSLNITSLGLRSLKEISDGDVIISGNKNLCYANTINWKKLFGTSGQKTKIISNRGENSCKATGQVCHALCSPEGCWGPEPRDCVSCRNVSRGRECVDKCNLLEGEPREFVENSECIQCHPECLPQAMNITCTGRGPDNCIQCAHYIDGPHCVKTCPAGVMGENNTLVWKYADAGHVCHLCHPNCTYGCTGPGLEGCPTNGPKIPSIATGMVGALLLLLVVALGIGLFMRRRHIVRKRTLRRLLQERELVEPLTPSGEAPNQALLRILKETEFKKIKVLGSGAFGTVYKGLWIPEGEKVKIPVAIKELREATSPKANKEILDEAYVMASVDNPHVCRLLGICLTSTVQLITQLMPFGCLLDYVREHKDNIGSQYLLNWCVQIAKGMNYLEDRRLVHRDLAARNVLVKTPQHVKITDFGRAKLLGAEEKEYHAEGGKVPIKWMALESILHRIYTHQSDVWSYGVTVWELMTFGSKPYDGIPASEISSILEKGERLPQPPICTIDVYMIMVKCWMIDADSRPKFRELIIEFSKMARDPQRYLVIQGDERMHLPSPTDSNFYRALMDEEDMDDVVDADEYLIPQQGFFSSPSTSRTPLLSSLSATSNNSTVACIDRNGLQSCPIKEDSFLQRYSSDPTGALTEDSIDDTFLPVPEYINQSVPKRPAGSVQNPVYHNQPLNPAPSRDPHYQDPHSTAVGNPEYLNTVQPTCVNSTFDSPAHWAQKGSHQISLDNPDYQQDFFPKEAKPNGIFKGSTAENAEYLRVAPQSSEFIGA
Chain of Epidermal growth factor receptor (Homo sapiens) (P00533 whole entry, the tested form may be a part): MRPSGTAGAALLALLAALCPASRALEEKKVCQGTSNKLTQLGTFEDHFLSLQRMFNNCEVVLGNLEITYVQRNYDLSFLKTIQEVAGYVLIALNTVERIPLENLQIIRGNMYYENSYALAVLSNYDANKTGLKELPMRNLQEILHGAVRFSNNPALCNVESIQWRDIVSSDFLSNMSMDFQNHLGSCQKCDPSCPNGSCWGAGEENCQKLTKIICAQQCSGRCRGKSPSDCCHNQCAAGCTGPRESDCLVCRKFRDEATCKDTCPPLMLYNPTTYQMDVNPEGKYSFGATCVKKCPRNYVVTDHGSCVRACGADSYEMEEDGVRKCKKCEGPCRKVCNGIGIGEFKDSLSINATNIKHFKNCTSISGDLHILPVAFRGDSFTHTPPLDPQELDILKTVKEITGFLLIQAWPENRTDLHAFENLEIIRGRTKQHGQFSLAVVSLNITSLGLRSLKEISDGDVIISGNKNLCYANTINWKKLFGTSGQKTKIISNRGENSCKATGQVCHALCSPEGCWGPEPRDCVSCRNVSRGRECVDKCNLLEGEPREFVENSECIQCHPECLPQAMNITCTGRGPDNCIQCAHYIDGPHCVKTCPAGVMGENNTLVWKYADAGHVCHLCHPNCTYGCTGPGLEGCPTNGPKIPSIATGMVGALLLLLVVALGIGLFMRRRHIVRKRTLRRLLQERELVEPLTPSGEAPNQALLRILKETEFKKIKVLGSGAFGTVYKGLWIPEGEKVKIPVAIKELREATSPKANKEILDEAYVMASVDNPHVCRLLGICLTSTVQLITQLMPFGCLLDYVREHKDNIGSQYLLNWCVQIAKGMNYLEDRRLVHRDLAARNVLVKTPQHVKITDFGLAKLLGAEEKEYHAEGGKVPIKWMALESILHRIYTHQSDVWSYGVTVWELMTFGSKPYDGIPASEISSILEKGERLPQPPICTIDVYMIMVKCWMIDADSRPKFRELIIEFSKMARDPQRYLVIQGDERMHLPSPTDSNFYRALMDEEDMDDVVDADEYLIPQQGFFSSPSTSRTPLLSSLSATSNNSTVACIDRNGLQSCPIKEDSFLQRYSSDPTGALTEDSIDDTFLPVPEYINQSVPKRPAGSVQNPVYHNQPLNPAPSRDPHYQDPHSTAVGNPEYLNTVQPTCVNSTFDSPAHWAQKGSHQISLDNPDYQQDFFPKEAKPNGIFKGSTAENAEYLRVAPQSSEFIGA
Chain of Serine/threonine-protein kinase STK11 (Homo sapiens) (Q15831 whole entry, the tested form may be a part): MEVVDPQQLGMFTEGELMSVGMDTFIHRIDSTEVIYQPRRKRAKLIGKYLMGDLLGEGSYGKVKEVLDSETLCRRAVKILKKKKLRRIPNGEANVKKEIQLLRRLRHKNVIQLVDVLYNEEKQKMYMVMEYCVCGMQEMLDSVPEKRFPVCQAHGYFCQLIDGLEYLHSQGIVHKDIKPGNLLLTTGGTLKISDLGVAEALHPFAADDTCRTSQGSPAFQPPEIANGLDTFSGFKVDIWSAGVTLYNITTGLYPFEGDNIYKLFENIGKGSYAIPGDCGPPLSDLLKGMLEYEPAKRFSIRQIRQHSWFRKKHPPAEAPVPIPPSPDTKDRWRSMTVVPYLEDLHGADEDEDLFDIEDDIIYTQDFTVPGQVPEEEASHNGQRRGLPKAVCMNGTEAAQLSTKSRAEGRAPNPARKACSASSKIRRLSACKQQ

O=C(Nc1ccc2[nH]nc(-c3ccc4[nH]ccc4c3)c2c1)c1c(Cl)cccc1Cl
inactive: inhibition [1] | inhibition [3] | inhibition [4] | inhibition [5] | inhibition [6] | inhibition [7] | inhibition [8] | inhibition [9] | inhibition [10] | inhibition [11] | inhibition [12] | inhibition [13] | inhibition [14] | inhibition [15] | inhibition [16] | inhibition [17] | inhibition [18] | inhibition [19] | inhibition [21] | inhibition [22]
active: inhibition [2] | Activity [20]

From ChEMBL document CHEMBL4304739, “Discovery of 3-(Indol-5-yl)-indazole Derivatives as Novel Myeloid Differentiation Protein 2/Toll-like Receptor 4 Antagonists for Treatment of Acute Lung Injury” (J Med Chem, 2019)
